{"source": "ChEMBL document CHEMBL1154037", "about": "“In vivo targeting of tumor-associated carbonic anhydrases using acetazolamide derivatives” (Bioorg Med Chem Lett, 2009)", "key": {"Blood [1]": {"system": "Blood", "test": "Drug level in human LS 174T cells xenografted BALB/c nu/nu mouse blood at 0.5 umol. iv", "type": "ADME, cell-based, LS174T", "conditions": "in vivo, read-out: Drug uptake", "outline": "(§1)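 A bolus i.v. injection of 340 µg (0.5 µmol) was given to tumor-bearing mice. Blood concentration was estimated immediately at the end of the bolus injection.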"}, "Albumin": {"target": "Albumin (Homo sapiens, UniProt P02768)", "sequence (P02768 whole entry)": "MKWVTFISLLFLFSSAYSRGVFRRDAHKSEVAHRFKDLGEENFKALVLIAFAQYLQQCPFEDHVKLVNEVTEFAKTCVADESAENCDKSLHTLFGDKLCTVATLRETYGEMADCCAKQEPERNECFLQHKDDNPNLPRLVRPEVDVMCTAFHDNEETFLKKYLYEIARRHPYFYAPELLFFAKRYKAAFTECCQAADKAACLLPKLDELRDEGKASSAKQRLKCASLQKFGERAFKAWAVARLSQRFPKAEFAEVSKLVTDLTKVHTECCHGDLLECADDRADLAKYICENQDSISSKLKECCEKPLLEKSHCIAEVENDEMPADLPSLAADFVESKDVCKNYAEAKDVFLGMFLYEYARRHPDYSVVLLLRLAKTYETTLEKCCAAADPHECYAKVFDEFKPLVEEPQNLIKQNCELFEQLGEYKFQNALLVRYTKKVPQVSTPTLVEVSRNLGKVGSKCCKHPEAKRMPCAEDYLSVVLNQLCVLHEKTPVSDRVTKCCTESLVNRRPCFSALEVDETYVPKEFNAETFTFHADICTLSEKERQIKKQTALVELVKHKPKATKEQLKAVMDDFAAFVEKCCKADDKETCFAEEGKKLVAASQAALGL", "test": "Binding affinity to HSA by isothermal titration calorimetry", "type": "ADME"}, "Mus musculus [2]": {"system": "Mus musculus", "test": "Toxicity in human SK-RC-52 cells xenografted BALB/c nu/nu mouse assessed as effect on body weight at 340 ug, iv administered as 5 weekly injection schedule for 3 consecutive weeks", "type": "organism-based", "conditions": "in vivo", "outline": "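SK-RC-52 xenografted Balb/c nude mice, n = 5, given 340 µg (17 mg/kg) per injection i.v. in saline with 15% (v/v) DMSO. Body weight was monitored during therapy and expressed as % of body weight on day 1 of treatment.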"}, "Blood [3]": {"system": "Blood", "test": "Drug level in human SK-RC-52 cells xenografted BALB/c nu/nu mouse blood at 0.5 umol. iv", "type": "ADME, cell-based", "conditions": "read-out: Drug uptake", "outline": "as §1"}, "Carbonic anhydrase 9 [4]": {"target": "T1, Carbonic anhydrase 9 (Homo sapiens, UniProt Q16790)", "test": "Binding affinity to human CA9 catalytic domain by isothermal titration calorimetry"}, "LS174T [5]": {"system": "LS174T", "test": "Antitumor activity against human LS 174T cells xenografted BALB/c nu/nu mouse assessed as inhibition of tumor growth at 340 ug, iv administered as 5 weekly injection schedule for 2 consecutive weeks", "type": "functional, organism-based", "outline": "(§2)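 Subcutaneous xenografts in Balb/c nude mice, n = 5 per group. Dosing was 340 µg (17 mg/kg, 0.5 µmol) per injection i.v. Vehicle was saline with 15% (v/v) DMSO, and controls received vehicle alone. Read-out was tumor volume over time, given as mean ± SE.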"}, "Homo sapiens [6]": {"system": "Homo sapiens", "test": "Antitumor activity against human SK-RC-52 cells xenografted BALB/c nu/nu mouse assessed as inhibition of tumor growth at 340 ug, iv administered as 5 weekly injection schedule for 3 consecutive weeks", "type": "functional, organism-based", "outline": "as §2"}, "Mus musculus [7]": {"system": "Mus musculus", "test": "Toxicity in human SK-RC-52 cells xenografted BALB/c nu/nu mouse assessed as effect on body weight at 25 mg/kg, ip", "type": "organism-based", "design": "dose 25 mg/kg, route intraperitoneal", "conditions": "in vivo"}, "LS174T [8]": {"system": "LS174T", "test": "Antitumor activity against human LS 174T cells xenografted BALB/c nu/nu mouse assessed as inhibition of tumor growth at 25 mg/kg, ip", "type": "functional, organism-based", "design": "dose 25 mg/kg", "outline": "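Balb/c nude mice with subcutaneous LS174T human colorectal xenografts, dosed i.p. at 25 mg/kg/day. Vehicle controls received saline containing 15% (v/v) DMSO i.v. Tumor growth was followed as mean tumor volume ± SE, n = 5 per group. Body weight was also tracked as % of day-1 weight.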"}, "Mus musculus [9]": {"system": "Mus musculus", "test": "Toxicity in human SK-RC-52 cells xenografted BALB/c nu/nu mouse assessed as effect on body weight at 20 mg/kg, ip", "type": "organism-based", "design": "dose 20 mg/kg, route intraperitoneal", "conditions": "in vivo"}, "Homo sapiens [10]": {"system": "Homo sapiens", "test": "Antitumor activity against human SK-RC-52 cells xenografted BALB/c nu/nu mouse assessed as inhibition of tumor growth at 20 mg/kg, ip", "type": "functional, organism-based", "design": "dose 20 mg/kg"}, "Mus musculus [11]": {"system": "Mus musculus", "test": "Drug uptake in human LS 174T cells xenografted BALB/c nu/nu mouse at 1.26 umol, iv after 2 hrs", "type": "ADME, organism-based, LS174T", "conditions": "in vivo", "outline": "(§3)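 Balb/c nu/nu mice carried subcutaneous LS174T tumors of about 500 mg. They received 680 µg (1.26 µmol) of fluorescent compound in the tail vein and were sacrificed 1 h or 2 h later. Fluorescence microscopy was done on 10 µm sections of tumor, muscle, heart, lung, intestine, spleen, kidney and liver. Exposures were 900 ms (1 h) and 1100 ms (2 h).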"}, "Kidney": {"system": "Kidney", "test": "Drug uptake in human LS 174T cells xenografted BALB/c nu/nu mouse kidney at 1.26 umol, iv after 1 hr", "type": "ADME, organism-based, LS174T", "conditions": "in vivo", "outline": "as §3"}, "[12]": {"test": "Drug uptake in human LS 174T cells assessed as increase in fluorescence intensity at 3 uM by FACS method relative to untreated control", "type": "ADME, cell-based", "conditions": "ls174t", "outline": "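LS174T cells were incubated with fluorescein-labelled compound at 0.26 or 3 µM and analysed by flow cytometry in the FITC channel. Mean fluorescence was compared with unstained cells. Free FAM served as a dye control, and polyclonal anti-CA IX staining confirmed antigen presence.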"}, "Carbonic anhydrase 9 [13]": {"target": "T1, Carbonic anhydrase 9", "test": "Inhibition of human CA9 catalytic domain using 4-nitrophenylacetate substrate by colorimetry", "outline": "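CA IX esterase activity was measured colorimetrically via conversion of 4-nitrophenylacetate and reported as Ki. Line 15 was run in the presence of 10 µM mouse serum albumin.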"}, "Intestine": {"system": "Intestine", "test": "Drug uptake in human LS 174T cells xenografted BALB/c nu/nu mouse intestine at 1.26 umol, iv after 1 hr", "type": "ADME, organism-based, LS174T", "conditions": "in vivo", "outline": "as §3"}, "Mus musculus [14]": {"system": "Mus musculus", "test": "Drug uptake in human LS 174T cells xenografted BALB/c nu/nu mouse at 1.26 umol, iv after 1 hr", "type": "ADME, organism-based, LS174T", "conditions": "in vivo", "outline": "as §3"}, "Liver": {"system": "Liver", "test": "Drug uptake in human LS 174T cells xenografted BALB/c nu/nu mouse liver at 1.26 umol, iv after 1 hr", "type": "ADME, organism-based, LS174T", "conditions": "in vivo", "outline": "as §3"}}, "note": "The source made the active and inactive calls. The calls are words filed in the database; no cut-off is given here.", "data": [{"smiles": "NS(=O)(=O)c1nnc(NC(=O)CCC(=O)NC(CCCCNC(=O)CCCc2ccc(I)cc2)C(=O)O)s1", "note": "(stereo not drawn)", "values": [{"measurement": "concentration", "setting": "Blood [1]", "result": 250, "unit": "µM"}, {"measurement": "Kd", "setting": "Albumin", "result": 820, "unit": "nM"}, {"measurement": "Activity", "setting": "Mus musculus [2]", "result": "Non-toxic"}, {"measurement": "concentration", "setting": "Blood [3]", "result": 250, "unit": "µM"}, {"measurement": "Kd", "setting": "Carbonic anhydrase 9 [4]", "result": 3.2, "unit": "nM"}, {"measurement": "Activity", "setting": "LS174T [5]", "result": "inactive"}, {"measurement": "Activity", "setting": "Homo sapiens [6]", "result": "Active"}]}, {"smiles": "O=c1[nH]cc(F)c(=O)[nH]1", "note": "[FLUOROURACIL]", "values": [{"measurement": "Activity", "setting": "Mus musculus [7]", "result": "Toxic"}, {"measurement": "Activity", "setting": "LS174T [8]", "result": "Active"}]}, {"smiles": "CCN(CC)CCNC(=O)c1c(C)[nH]c(/C=C2\\C(=O)Nc3ccc(F)cc32)c1C", "note": "[SUNITINIB]", "values": [{"measurement": "Activity", "setting": "Mus musculus [9]", "result": "Non-toxic"}, {"measurement": "Activity", "setting": "Homo sapiens [10]", "result": "Active"}]}, {"smiles": "NS(=O)(=O)c1nnc(NC(=O)c2ccc(-c3c4ccc(=O)cc-4oc4cc(O)ccc34)c(C(=O)O)c2)s1", "values": [{"measurement": "Drug uptake", "setting": "Mus musculus [11]", "result": "Active"}, {"measurement": "Drug uptake", "setting": "Kidney", "result": "Active"}, {"measurement": "fold change (FC)", "setting": "[12]", "result": "> 10"}, {"measurement": "Ki", "setting": "Carbonic anhydrase 9 [13]", "result": 220, "unit": "nM"}, {"measurement": "Drug uptake", "setting": "Intestine", "result": "Active"}, {"measurement": "Drug uptake", "setting": "Mus musculus [14]", "result": "Active"}, {"measurement": "Drug uptake", "setting": "Liver", "result": "Active"}]}]}
